Source: ChEMBL document CHEMBL3580553, “Potent and Nontoxic Chemosensitizer of P-Glycoprotein-Mediated Multidrug Resistance in Cancer: Synthesis and Evaluation of Methylated Epigallocatechin, Gallocatechin, and Dihydromyricetin Derivatives” (J Med Chem, 2015)
Activity calls are given as the source filed them. No cut-off for these calls is given here.

Columns and labels:
[1] = Drug uptake in human LCC-6 cells at 20 uM after 150 mins by spectrofluorometry relative to P-gp expressing cells; assay type: ADME, cell-based; conditions: lcc-6, 2.5 h
How it was run: (§1)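 LCC6 or LCC6MDR cells (3 × 10⁶) incubated with 20 or 200 μM compound or DOX, 37 °C, 150 min. Compound: pellet extracted with methanol, supernatant by reversed-phase C18 HPLC, methanol eluent, 1 mL/min, UV detection at 308 or 270 nm. DOX: lysis buffer, fluorescence by spectrofluorometer. N = 2–3, mean ± SEM.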

Homo sapiens [2] = species: Homo sapiens; assay: Modulation of P-gp (unknown origin) transfected in human MDA435/LCC6MDR cells assessed as restoration of intracellular doxorubicin accumulation after 150 mins by spectrofluorometric analysis relative to parental cells; assay type: cell-based
How it was run: (§2)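 LCC6 or LCC6MDR cells (1 × 10⁶) incubated with 20 μM DOX plus 2 μM modulator, 150 min at 37 °C; 0.2% DMSO as negative control; cells washed in cold PBS, lysed in 0.75 M HCl/0.2% Triton X-100 in isopropanol; supernatant DOX fluorescence read by spectrofluorometry.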

Homo sapiens [3] = species: Homo sapiens; assay: Modulation of P-gp (unknown origin) transfected in human MDA435/LCC6MDR cells assessed as restoration of intracellular doxorubicin accumulation at 3 uM after 150 mins by spectrofluorometric analysis relative to parental cells; assay type: cell-based
How it was run: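 LCC6MDR cells with 20 μM DOX and modulator at 0, 0.05, 0.1, 0.5, 1, 3 or 8 μM; cells lysed and intracellular DOX measured by spectrofluorometry. N = 2–5 independent experiments, mean ± SEM.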

[4] = Cytotoxicity against human MDA435/LCC6MDR cells after 3 days by MTS assay; assay type: functional, cell-based; conditions: 72 h
[5] = Cytotoxicity against human LCC-6 cells after 3 days by MTS assay; assay type: functional, cell-based; conditions: LCC-6, 72 h
[6] = target: Multidrug resistance-associated protein 1 (Homo sapiens, UniProt P33527); assay: Modulation of MRP1 (unknown origin) transfected in human 2008/MRP1 cells assessed as potentiation of doxorubicin-induced cytotoxicity measured as doxorubicin IC50 at 1 uM after 5 days by MTS assay relative to doxorubicin alone treated cell; assay type: cell-based; conditions: 2008/mrp1, 120 h
Chain of Multidrug resistance-associated protein 1 (P33527 whole entry): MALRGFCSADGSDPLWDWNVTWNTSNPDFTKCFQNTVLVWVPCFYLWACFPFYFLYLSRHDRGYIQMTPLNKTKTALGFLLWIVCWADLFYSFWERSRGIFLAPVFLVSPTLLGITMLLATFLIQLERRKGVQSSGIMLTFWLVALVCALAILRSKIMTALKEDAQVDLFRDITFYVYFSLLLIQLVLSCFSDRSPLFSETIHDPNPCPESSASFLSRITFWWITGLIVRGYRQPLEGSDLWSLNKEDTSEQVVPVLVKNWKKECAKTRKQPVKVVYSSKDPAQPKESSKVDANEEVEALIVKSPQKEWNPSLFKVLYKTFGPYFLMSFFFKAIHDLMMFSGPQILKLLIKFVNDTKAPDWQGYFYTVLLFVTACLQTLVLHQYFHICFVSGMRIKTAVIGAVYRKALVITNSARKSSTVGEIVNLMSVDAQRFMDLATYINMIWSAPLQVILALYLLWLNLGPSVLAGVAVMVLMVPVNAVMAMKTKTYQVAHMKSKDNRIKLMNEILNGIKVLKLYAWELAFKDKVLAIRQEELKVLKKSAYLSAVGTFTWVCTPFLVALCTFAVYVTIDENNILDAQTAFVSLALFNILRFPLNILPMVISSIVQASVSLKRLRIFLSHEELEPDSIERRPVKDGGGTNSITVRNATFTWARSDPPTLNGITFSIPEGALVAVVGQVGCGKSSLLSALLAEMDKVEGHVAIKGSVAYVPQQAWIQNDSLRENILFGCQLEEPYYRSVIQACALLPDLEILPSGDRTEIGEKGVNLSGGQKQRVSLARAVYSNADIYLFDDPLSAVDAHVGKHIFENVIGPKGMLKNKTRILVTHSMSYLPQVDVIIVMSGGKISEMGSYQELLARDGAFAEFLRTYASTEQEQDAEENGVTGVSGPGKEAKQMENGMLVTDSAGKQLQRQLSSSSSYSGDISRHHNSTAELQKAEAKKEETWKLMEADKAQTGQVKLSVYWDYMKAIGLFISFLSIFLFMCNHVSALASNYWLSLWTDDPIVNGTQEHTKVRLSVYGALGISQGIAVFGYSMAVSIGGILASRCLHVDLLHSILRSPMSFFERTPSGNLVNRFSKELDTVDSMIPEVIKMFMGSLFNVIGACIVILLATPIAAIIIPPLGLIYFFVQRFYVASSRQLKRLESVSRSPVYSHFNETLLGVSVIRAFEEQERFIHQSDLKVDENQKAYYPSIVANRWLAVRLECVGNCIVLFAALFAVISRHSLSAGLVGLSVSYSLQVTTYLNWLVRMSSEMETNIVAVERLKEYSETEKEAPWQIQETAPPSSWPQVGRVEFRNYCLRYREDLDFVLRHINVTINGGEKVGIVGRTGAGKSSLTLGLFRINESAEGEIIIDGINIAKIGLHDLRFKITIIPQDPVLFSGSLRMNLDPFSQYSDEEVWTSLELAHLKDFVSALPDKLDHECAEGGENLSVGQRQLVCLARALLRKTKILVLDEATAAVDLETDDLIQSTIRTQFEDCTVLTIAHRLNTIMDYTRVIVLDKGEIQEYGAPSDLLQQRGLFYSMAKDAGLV
How it was run: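 After 5 days at 37 °C, viability was read by MTS. Doxorubicin IC50 came from nonlinear regression, and RF = IC50 without/with modulator. Parental 2008/P cells served as reference. N = 2−4, triplicates, mean ± SEM.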

[7] = target: T1, ATP-dependent translocase ABCB1 (Homo sapiens, UniProt P08183); assay: Modulation of P-gp (unknown origin) transfected in human MDA435/LCC6MDR cells assessed as reversible of paclitaxel resistance measured as IC50 for paclitaxel at 1 uM after 5 days by CellTiter 96 Aqueous assay relative to PTX alone treated cell; assay type: cell-based; conditions: 120 h
T1 sequence (P08183 whole entry): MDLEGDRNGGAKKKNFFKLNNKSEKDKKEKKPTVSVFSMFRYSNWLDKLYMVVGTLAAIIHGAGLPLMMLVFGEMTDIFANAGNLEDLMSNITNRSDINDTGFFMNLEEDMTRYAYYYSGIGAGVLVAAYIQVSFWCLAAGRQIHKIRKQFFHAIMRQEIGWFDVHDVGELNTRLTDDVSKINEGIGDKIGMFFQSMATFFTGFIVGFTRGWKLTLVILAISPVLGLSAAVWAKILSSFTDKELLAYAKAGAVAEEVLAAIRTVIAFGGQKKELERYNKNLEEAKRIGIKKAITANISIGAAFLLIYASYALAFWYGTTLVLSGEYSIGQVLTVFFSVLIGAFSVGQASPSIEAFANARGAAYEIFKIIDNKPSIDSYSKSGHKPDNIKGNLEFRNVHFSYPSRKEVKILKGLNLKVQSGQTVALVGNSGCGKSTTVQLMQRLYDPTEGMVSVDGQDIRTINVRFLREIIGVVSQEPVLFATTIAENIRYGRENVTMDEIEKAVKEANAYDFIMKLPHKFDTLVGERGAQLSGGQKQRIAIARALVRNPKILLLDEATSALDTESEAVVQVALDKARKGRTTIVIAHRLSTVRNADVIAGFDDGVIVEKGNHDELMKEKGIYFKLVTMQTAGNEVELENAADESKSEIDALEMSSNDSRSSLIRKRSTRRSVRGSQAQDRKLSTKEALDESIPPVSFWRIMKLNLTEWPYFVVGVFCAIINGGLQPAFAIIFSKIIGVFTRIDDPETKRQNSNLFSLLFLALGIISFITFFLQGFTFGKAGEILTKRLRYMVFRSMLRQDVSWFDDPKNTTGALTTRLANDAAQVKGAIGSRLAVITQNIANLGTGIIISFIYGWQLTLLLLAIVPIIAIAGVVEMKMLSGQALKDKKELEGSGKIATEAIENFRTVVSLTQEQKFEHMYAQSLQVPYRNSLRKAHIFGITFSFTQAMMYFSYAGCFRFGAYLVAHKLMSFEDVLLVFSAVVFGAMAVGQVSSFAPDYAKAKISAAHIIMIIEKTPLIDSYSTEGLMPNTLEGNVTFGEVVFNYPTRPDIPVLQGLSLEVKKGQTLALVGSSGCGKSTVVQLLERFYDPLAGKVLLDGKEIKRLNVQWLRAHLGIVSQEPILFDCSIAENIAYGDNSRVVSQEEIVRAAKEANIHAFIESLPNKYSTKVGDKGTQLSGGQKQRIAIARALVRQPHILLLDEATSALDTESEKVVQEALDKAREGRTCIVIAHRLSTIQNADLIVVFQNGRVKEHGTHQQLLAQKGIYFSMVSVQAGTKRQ

[8] = Selectivity index, ratio of IC50 for mouse […] cells to EC50 for modulation of P-gp (unknown origin) transfected in human MDA435/LCC6MDR cells assessed as reversing paclitaxel resistance; set-up: species or system L929
LCC6MDR (human) = assay: Inhibition of P-gp-mediated doxorubicin efflux in human LCC6MDR cells measured at 1.5 uM after 30 to 150 mins by spectrofluorometry relative to control
[9] = target: T2, Broad substrate specificity ATP-binding cassette transporter ABCG2 (Homo sapiens, UniProt Q9UNQ0); assay: Modulation of BCRP (unknown origin) transfected in human HEK293/R2 cells assessed as potentiation of topotecan-induced cytotoxicity measured as topotecan IC50 at 1 uM after 5 days by MTS assay relative to topotecan alone treated cell; assay type: cell-based; conditions: hek293/r2, 120 h
T2 sequence (Q9UNQ0 whole entry): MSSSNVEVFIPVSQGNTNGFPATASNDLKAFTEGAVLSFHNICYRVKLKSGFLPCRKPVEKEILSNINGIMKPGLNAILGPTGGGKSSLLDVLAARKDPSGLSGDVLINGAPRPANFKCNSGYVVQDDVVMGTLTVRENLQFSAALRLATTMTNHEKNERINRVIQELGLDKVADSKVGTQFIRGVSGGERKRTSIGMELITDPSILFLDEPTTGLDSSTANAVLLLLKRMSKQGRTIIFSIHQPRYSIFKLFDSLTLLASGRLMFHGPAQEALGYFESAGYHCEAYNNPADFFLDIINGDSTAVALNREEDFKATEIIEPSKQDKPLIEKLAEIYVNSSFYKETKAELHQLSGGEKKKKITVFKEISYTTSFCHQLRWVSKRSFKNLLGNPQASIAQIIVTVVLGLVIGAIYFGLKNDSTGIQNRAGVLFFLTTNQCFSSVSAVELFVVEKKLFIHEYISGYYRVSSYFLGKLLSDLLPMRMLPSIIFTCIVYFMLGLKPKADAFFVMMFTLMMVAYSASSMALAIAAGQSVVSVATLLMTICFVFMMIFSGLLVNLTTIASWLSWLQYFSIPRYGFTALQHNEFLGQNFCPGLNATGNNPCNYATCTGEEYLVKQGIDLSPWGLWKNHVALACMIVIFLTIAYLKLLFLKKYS
How it was run: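 Incubated 5 days at 37 °C; viability by MTS. Topotecan IC50 came from nonlinear regression, and RF = IC50 without/with modulator. Empty-vector HEK293/pcDNA3.1 served as reference. N = 2−4, triplicates, mean ± SEM.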

L929 = assay: Cytotoxicity against mouse L929 cells after 3 days by MTS assay; assay type: cell-based; conditions: L929, 72 h
[10] = target: T1, ATP-dependent translocase ABCB1; assay: Modulation of P-gp (unknown origin) transfected in human MDA435/LCC6MDR cells assessed as induction of intracellular doxorubicin accumulation at 2 uM after 150 mins by spectrofluorometric analysis relative to control; assay type: cell-based; conditions: 2.5 h; how it was run: as §2
LCC-6 [11] = assay: Effect on doxorubicin efflux in human LCC-6 cells measured at 1.5 uM after 30 to 150 mins by spectrofluorometry relative to control; assay type: functional, cell-based
How it was run: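 Efflux: LCC6 or LCC6MDR cells preloaded with 20 μM DOX 1 h at 37 °C, washed in PBS, resuspended in DMEM ± 1.5 μM modulator; samples at 0, 30, 60, 90, 120, 150 min chilled on ice; intracellular DOX by spectrofluorometry. DMSO control; N = 3–4, mean ± SEM.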

[12] = target: T1, ATP-dependent translocase ABCB1; assay: Modulation of P-gp (unknown origin) transfected in human MDA435/LCC6MDR cells assessed as reversible of paclitaxel resistance measured as IC50 for paclitaxel at 10 uM after 5 days by CellTiter 96 Aqueous assay relative to PTX alone treated cell; assay type: cell-based; conditions: 120 h
How it was run: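 They were held 5 days at 37 °C and viability read by CellTiter 96 AQueous (MTS). […] RF = IC50 of PTX without modulator / IC50 with modulator.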

[13] = Drug uptake in human LCC-6 cells at 200 uM after 150 mins by spectrofluorometry; assay type: ADME, cell-based; conditions: lcc-6, 2.5 h; how it was run: as §1
LCC-6 [14] = assay: Effect on doxorubicin influx in human LCC-6 cells measured at 1.5 uM after 30 to 150 mins by spectrofluorometry relative to control; assay type: functional, cell-based
[15] = P-gp (unknown origin)- mediated durg uptake in human MDA435/LCC6MDR cells at 20 uM after 150 mins by spectrofluorometry relative to control; assay type: ADME, cell-based; conditions: 2.5 h; how it was run: as §1
[16] = Drug uptake in human LCC-6 cells at 20 uM after 150 mins by spectrofluorometry; assay type: ADME, cell-based; conditions: lcc-6, 2.5 h; how it was run: as §1
[17] = P-gp (unknown origin)- mediated durg uptake in human MDA435/LCC6MDR cells at 200 uM after 150 mins by spectrofluorometry relative to control; assay type: ADME, cell-based; conditions: 2.5 h, in the assay text read “by HPLC” for “by spectrofluorometry”; how it was run: as §1
[18] = Modulation of P-gp (unknown origin) transfected in human MDA435/LCC6MDR cells assessed as reversible of paclitaxel resistance measured as IC50 for paclitaxel at 1 uM after 5 days by CellTiter 96 Aqueous assay

SMILES | Drug uptake [1] | Ratio [7] | fold change (FC) [10] | Drug uptake [13] | Drug uptake [15] | Drug uptake [16] | Drug uptake [17] | IC50 [18] [µM] | Activity (Homo sapiens [2]) | Activity (Homo sapiens [3]) | IC50 [4] [µM] | IC50 [5] [µM] | Ratio [6] | Ratio IC50/EC50 [8] | inhibition (LCC6MDR (human)) | Ratio [9] | IC50 (L929) [µM] | Activity (LCC-6 [11]) | Ratio [12] | Activity (LCC-6 [14])
COc1cccc2c1C(=O)c1c(O)c3c(c(O)c1C2=O)C[C@@](O)(C(=O)CO)C[C@@H]3O[C@H]1C[C@H](N)[C@H](O)[C@H](C)O1 [DOXORUBICIN] | Active |  |  |  |  |  |  |  |  |  |  |  |  |  |  |  |  |  |  | 
COc1ccc(CCN(C)CCCC(C#N)(c2ccc(OC)c(OC)c2)C(C)C)cc1OC (stereo unspecified) |  |  |  |  |  |  |  |  | Dose-dependent effect | Active |  |  |  |  |  |  |  |  |  | 
O=C(O[C@@H]1Cc2c(O)cc(O)cc2O[C@@H]1c1cc(O)c(O)c(O)c1)c1cc(O)c(O)c(O)c1 [EPIGALOCATECHIN GALLATE] |  | 1.2 |  |  |  |  |  |  |  |  | 56 | 69.1 |  |  |  |  | 82.3 |  | 1.2 | 
COc1cc(OC)c2c(c1)O[C@H](c1cc(OC)c(OC)c(OC)c1)[C@H](OC(=O)c1ccc(F)c(NC(=O)c3ccc(OC)c(OC)c3)c1)C2 |  | 48.2 | 2.5 |  |  |  |  |  | Dose-dependent effect |  | > 100 | > 100 | 0.8 | >698 |  | 2.7 | > 100 |  |  | 
COc1cc(OC)c2c(c1)O[C@H](c1cc(OC)c(OC)c(OC)c1)[C@H](OC(=O)/C=C/c1cc(OC)c(OC)c(OC)c1)C2 |  |  | 2.7 | Active | Not Active | Active | Not Active |  | Dose-dependent effect | Active | > 100 | > 100 |  |  | Active |  | > 100 | inactive |  | inactive

Now from value to molecule, other results behind:

Drug uptake [1] | Ratio [7] | fold change (FC) [10] | Drug uptake [13] | Drug uptake [15] | Drug uptake [16] | Drug uptake [17] | IC50 [18] [µM] | SMILES | Activity (Homo sapiens [2]) | Activity (Homo sapiens [3]) | IC50 [4] [µM] | IC50 [5] [µM] | Ratio [6] | Ratio IC50/EC50 [8] | inhibition (LCC6MDR (human)) | Ratio [9] | IC50 (L929) [µM] | Activity (LCC-6 [11]) | Ratio [12] | Activity (LCC-6 [14])
 | 43.8 | 2.7 |  |  |  |  |  | COc1cc(OC)c2c(c1)O[C@H](c1cc(OC)c(OC)c(OC)c1)[C@H](OC(=O)c1ccc(F)c(NC(=O)c3cc(OC)c(OC)c(OC)c3)c1)C2 |  | Active | > 100 | > 100 | 0.9 | >467 | Active | 2.3 | > 100 | inactive |  | 
 | 53.6 |  | Active | Not Active | Active | Not Active | 0.0027 | COc1cc(OC)c2c(c1)O[C@H](c1cc(OC)c(OC)c(OC)c1)[C@@H](OC(=O)c1ccc(F)c(NC(=O)c3cc(OC)c(OC)c(OC)c3)c1)C2 |  |  | > 100 | > 100 | 2.6 | >714 |  | 12.3 | > 100 |  |  | 
 | 31.4 |  |  |  |  |  | 0.0046 | COc1cc(OC)c2c(c1)O[C@H](c1cc(OC)c(OC)c(OC)c1)[C@@H](OC(=O)c1ccc(F)c(NC(=O)c3ccc(OC)c(OC)c3)c1)C2 |  |  | > 100 | > 100 | 2.6 | >585 |  | 10.4 | > 100 |  |  | 
